Rows were chosen to be rich in hits. Some 1.4% of all compounds tested hit in one or more screens of this group.
Diaph act CS: compounds boosting diaphorase resazurin reduction – biochemical, uHTS, resorufin fluorescence, counter-screen for diaphorase-coupled primary assays, primary screen; Diaphorase/resazurin coupled assay, 16 min; hits give high values; 1 = vehicle wells, 0 = NADH-free wells; activation factor at 20 µM; 190,000 tested, 0.005% active;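 active means diaphorase activity raised at least twofold by the compound at 20 µM; inactive means activation factor below 2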
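Material: Clostridium kluyveri diaphorase, purified enzyme; Quantity: enzyme 0.07 U/mL final; Medium: HEPES pH 7.4 buffer with MgCl2 and Tween 20; Dosing: single compound dose of 20 µM, 1% DMSO final; Schedule: 16 min reaction at room temperature; Measured by: red resorufin fluorescence at 544/590 nm excitation/emission.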
ATG4B inh: ATG4B protease inhibitors, primary screen, biochemical, fluorescence, uHTS | 340,000 tested, 0.51% active | inhibition, % at 8.33 µM | AID 504462, 2011 | ATG4B cleavage of LC3-PLA2, NBD-HPC fluorescence, 1 h | Cysteine protease ATG4B (Homo sapiens), Q9Y4P1; in the data active means inhibition above about 40%
Target sequence (Q9Y4P1 whole entry, looked up): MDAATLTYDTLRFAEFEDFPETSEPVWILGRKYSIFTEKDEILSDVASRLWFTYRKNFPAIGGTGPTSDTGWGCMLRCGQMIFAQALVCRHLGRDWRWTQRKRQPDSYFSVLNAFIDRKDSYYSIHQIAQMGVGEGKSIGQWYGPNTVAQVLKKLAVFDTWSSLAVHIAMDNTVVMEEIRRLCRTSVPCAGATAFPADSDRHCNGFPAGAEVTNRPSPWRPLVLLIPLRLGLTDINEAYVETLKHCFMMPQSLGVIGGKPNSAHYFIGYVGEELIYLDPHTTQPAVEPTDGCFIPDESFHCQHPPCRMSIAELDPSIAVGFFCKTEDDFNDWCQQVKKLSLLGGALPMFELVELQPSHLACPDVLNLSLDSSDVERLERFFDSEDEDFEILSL
CTSL1 counter: Fasciola hepatica cathepsin L1 inhibitors, primary screen, counter-screen for PFM18AAP inhibitor project, biochemical, QFRET, fluorogenic peptide substrate; AID 1906, 2009; inhibition, % at 5.96 µM; recombinant F. hepatica cathepsin L1, Z-Leu-Arg-MCA fluorescence; 300,000 tested, 0.49% active;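 active means inhibition above the mean of all tested compounds plus 3 SD, set per screening campaign, cut at about 17% in these data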;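 further: 0% = plate median of test compound wells and 100% = 1 µM Z-Phe-Ala-diazomethylketone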
Diaph inh CS: diaphorase inhibitors and chemical oxidizers, primary screen, counter-screen for diaphorase-coupled primary assays, biochemical, uHTS, resorufin fluorescence | AID 1217, 2008 | diaphorase resazurin-to-resorufin fluorescence, NADH, 16 min; bacterial (C. kluyveri) enzyme, not human | 190,000 tested, 0.69% active | inhibition, % at 20 µM;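 active means primary screen inhibition at 20 µM above a set limit, cut at about 50% in these data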;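 further: plate controls were DMSO with full reaction for no effect and wells lacking NADH for full effect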
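Benchmarks: positive control wells lacking NADH, neutral wells with DMSO only. System: bacterial diaphorase enzyme (C. kluyveri). Input: 0.14 U/mL diaphorase, enzyme working solution. Detection: resorufin fluorescence, excitation 544 nm, emission 590 nm. Times: 16-min room-temperature incubation before reading.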
HKDC1 inh: HKDC1 hexokinase inhibitors, primary screen, biochemical, fluorescence, uHTS; recombinant HKDC1, G6PDH/diaphorase resazurin coupled fluorescence; 340,000 tested, 0.16% active; AID 493160, 2011; inhibition, % at 20 µM; Q2TB90;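 active means inhibition above about 35% when tested at 20 µM, limit read from the data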;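 further: plate controls were DMSO wells with enzyme for no effect and DMSO wells lacking enzyme for full effect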
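Test system: recombinant HKDC1 (HK5) hexokinase enzyme, produced in-house; Amount: enzyme 5 µg/mL final; Buffer or medium: Tris pH 8.0 buffer with MgCl2, Tween-20, BSA, BME; Reagent: glucose and ATP substrates; Doses: 20 µM test compound, 1% DMSO; Incubation: 90 min reaction incubation at room temperature, dark; Detection: resorufin fluorescence at 613 nm.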
ATG4B conf: ATG4B protease inhibitors, retest, confirmation, biochemical, fluorescence, single concentration. shares compounds with ATG4B inh. ATG4B protease fluorescent substrate cleavage assay. inhibition, % at 8.33 µM. 320 tested, 92% active. AID 504757, 2011; in the data active means inhibition above about 39%
PLA2 counter: PLA2 enzyme inhibition, counter-screen for ATG4B inhibitor project, biochemical, single concentration, uHTS hits; shares compounds with ATG4B inh; 1,600 tested, 66% active; purified PLA2, NBD-C6-HPC fluorescence, 45 min; inhibition, % at 8.33 µM; in the data active means inhibition above about 50%
Target sequence (P04054 whole entry, looked up): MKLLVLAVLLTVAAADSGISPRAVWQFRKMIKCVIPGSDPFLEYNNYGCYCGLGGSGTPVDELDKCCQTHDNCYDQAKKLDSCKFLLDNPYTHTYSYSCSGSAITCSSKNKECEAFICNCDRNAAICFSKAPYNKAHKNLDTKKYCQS
Numbers without * were called inactive; / = not tested or not shown.

SMILES	Diaph act CS	ATG4B inh	CTSL1 counter	Diaph inh CS	HKDC1 inh	PLA2 counter	others
CCN(CC(=O)N1CCc2ccccc2C1)S(=O)(=O)c1ccc2ccccc2c1	0.8	45.9*	-2.1	23.3	-1.5	40.9	ATG4B conf=66.0*
CN1C(=O)C(c2nnc(Nc3cccc4ccccc34)s2)C2CC1(C)Oc1ccccc12 (stereo not given)	0.9	88.8*	0.7	13.8	-2.8	91.1*
COc1ccc(-n2c(SC(CN3CCCCC3)CN3CCCC3=O)nc3ccccc3c2=O)cc1 (stereo not given)	0.8	62.6*	-1.5	17.6	-1.0	66.6*
Cn1c(O)c(C2=c3ccccc3=NC2=O)[nH]c1=S	1	30.2	-0.8	-4.9	-7.8	/
COc1ccccc1Nc1nc(C)cc(C)c1C(N)=O	0.8	-1.5	1.4	18.6	-0.1	/
Cc1c(Cl)cccc1NC(=S)NCc1cccs1	1	57.1*	-3.5	1.4	-4.5	68.8*
CN(c1ccccc1)C1CCCCC1NS(=O)(=O)c1ccc(Cl)cc1 (stereo not given)	0.9	56.7*	-0.1	10.6	2.4	64.4*
Cc1cccc2cc(CN(Cc3cccs3)Cc3nnnn3Cc3ccccc3)c(=O)[nH]c12	0.7	48.6*	3.3	29.2	-0.7	61.8*
CCC(CC)C1=NN2C(=N)/C(=C\c3cc(C)n(-c4cccc(C)c4)c3C)C(=O)N=C2S1	1	58.9*	-2.0	2.9	4.6	8.8	ATG4B conf=47.8*
O=C(CCCN1C(=O)C2CC=CCC2C1=O)Nc1cccc(F)c1 (stereo not given)	/	-5.5	-5.8	/	-1.8	/
CC(O)C(NS(=O)(=O)c1ccc(Cl)cc1)C(=O)OCC(=O)c1ccc2c(c1)NC(=O)CO2 (stereo not given)	/	-10.1	/	/	-0.2	/
COc1ccc(NC(=O)c2ccco2)cc1NC(=O)c1c(OC)cccc1OC	/	46.4*	1.3	/	-1.1	51.9*
CCc1ccc(Nc2ccc(C(N)=O)cc2[N+](=O)[O-])cc1	0.9	71.5*	2.1	10.2	9.2	80.7*
Cc1nc2oc3c(NCc4ccccc4)ncnc3c2c2c1COC(C)(C)C2	0.7	-4.1	6.0	28.0	26.4	/
Cc1cccc(-n2ncc3c2CCCC3NC(=O)CCN2Cc3ccccc3C2=O)c1C (stereo not given)	/	-0.4	-0.9	/	3.5	/
Cc1ccc(NC(=S)NNC(=O)c2cccc([N+](=O)[O-])c2)cc1Cl	/	76.9*	0.5	/	-9.7	77.8*
O=C(NCc1cccc(C(F)(F)F)c1)N1CCN(C(=O)c2ccccc2)CC1	/	56.4*	/	/	-3.3	61.4*
O=C(Cc1ccc(NC(=O)C2CCN(C(=O)C3CCCC3)CC2)cc1)Nc1cccc(C(=O)N2CCCCC2)c1	/	-0.8	/	/	-3.7	/
C/C(CC(=O)Nc1ccccc1-c1ccccc1)=N\NC(=O)COc1ccc(C)cc1Br	0.9	72.2*	4.7	14.6	4.5	78.5*
O=C1/C(=C/c2cccc([N+](=O)[O-])c2)CCc2ccccc21	0.9	14.7	-3.0	7.3	19.9	/
NC(=O)C1CCCCc2c1[nH]c1ccc(Cl)cc21 (stereo not given)	/	55.9*	/	/	-2.4	51.1*
O=C(c1c[nH]c(C(=O)C(Cl)(Cl)Cl)c1)c1ccccc1Cl	0.8	-3.2	5.8	24.3	14.0	/
CC(C)(CO)NS(=O)(=O)c1ccc2c(c1)Cc1cc(S(=O)(=O)NC(C)(C)CO)ccc1-2	/	-18.6	-0.5	/	4.7	/
O=C(O)CCN1CCc2ccccc2C1c1ccncc1 (stereo not given)	/	7.0	0.2	/	4.4	/
Fc1ccccc1CNc1ccc(Cl)cc1	0.9	33.9	-0.8	9.9	-2.4	/
SMILES	Diaph act CS	ATG4B inh	CTSL1 counter	Diaph inh CS	HKDC1 inh	PLA2 counter	others
Cc1ccc(C(=O)NNC(=S)Nc2cccc(Cl)c2Cl)cc1[N+](=O)[O-]	1.1	47.9*	1.3	-6.0	-7.2	33.8	ATG4B conf=78.0*
CCc1oc2ccccc2c1C(=O)c1cc(Br)c(O)c(Br)c1	0.8	95.5*	-0.3	24.6	3.3	96.2*
CCN(CC)C(=O)CSc1nnc(-c2ccccc2)o1	0.9	-0.2	-9.5	12.4	-11.1	/
Cc1c(Cl)c([N+](=O)[O-])nn1Cc1ccc(C(=O)N/N=C\c2cccc(Br)c2)o1	1	58.4*	-2.3	2.7	8.6	68.2*
Cc1sc2ncnc(N[C@@H](CCC(=O)O)C(=O)O)c2c1C	0.9	10.7	1.4	5.8	10.4	/
Cc1cc(C)c(-c2c(N)cc(Br)cc2Br)c(N)c1	/	57.1*	/	/	13.0	65.2*
Cc1ccccc1NC(=O)c1ccc(NS(=O)(=O)c2cc(C(C)(C)C)cc(C)c2C)cc1	0.8	46.9*	3.7	19.2	-1.1	41.9
Cc1ncc(CC(=O)n2cc(C(=O)c3cc(F)ccc3O)cn2)s1	0.9	40.6*	-1.1	9.2	18.0	50.3*
CC(C)c1ccc2nc3sc(C(=O)N4CCc5ccccc5C4)c(N)c3cc2c1	0.9	52.1*	1.5	6.6	-1.0	48.3	ATG4B conf=53.7*
CCc1ccccc1NC(=S)/N=C(\N)Nc1nc(C)c2cc(C)ccc2n1	1.1	79.7*	0.0	-9.3	-2.3	82.0*
CCOC(=O)N/N=C/c1cn(CCCOc2ccc(C)cc2)c2ccccc12	1	41.1*	-0.9	4.8	-0.8	29.4
CC1(C)CC(NS(=O)(=O)c2ccc(S(N)(=O)=O)cc2)CC(C)(C)N1	/	/	-2.0	/	/	/
CCc1ccc(-c2cc(C)no2)cc1S(=O)(=O)N1CCN(c2cc(C)ccc2C)CC1	/	4.0	0.9	/	-1.2	/
O=C1COc2ccc(C(=O)COC(=O)c3ccc([N+](=O)[O-])cc3Cl)cc2N1	/	-10.2	/	/	6.1	/
CN(Cc1ccccc1)C1(CNC(=O)CCC(F)(F)F)Cc2ccccc2C1	/	-0.1	1.6	/	4.1	/
Cc1ccccc1Oc1nc2c(C)cccn2c(=O)c1/C=C(\C#N)C(=O)Nc1c(C)n(C)n(-c2ccccc2)c1=O	1	52.5*	3.3	4.2	3.1	66.5*
COc1ccc(C(=S)N2CCC(C(N)=O)CC2)cc1Br	1	38.3	-1.5	3.3	-5.9	/
O=C(CN1CCN(CC(=O)Nc2ccc(F)cc2)CC1)NCC1(N2CCOCC2)CCCCC1	/	-21.2	/	/	-0.6	/

Compound activity from PubChem.
